Published values gathered from unrelated publications.
Lines come from different studies, so protocols differ.

| Compound | tested on | assay | system | setting | quantity | result |
| --- | --- | --- | --- | --- | --- | --- |
| O=c1ccc2nc3ccc(OCc4ccc([N+](=O)[O-])o4)cc3oc-2c1 | Staphylococcus aureus | microbial growth | MRSA | 24 h | MIC | > 32 µg/mL |
| Oc1c(Cl)cc(Cl)cc1-c1[nH]c(Cl)c(Cl)c1Cl | Staphylococcus aureus | microbial growth | BAA44 MRSA |  | MIC | 0.06 µM |
| CN[C@H](CC(C)C)C(=O)N[C@H]1C(=O)N[C@@H](CC(N)=O)C(=O)N[C@H]2C(=O)N[C@H]3C(=O)N[C@H](C(=O)N[C@H](C(=O)O)c4cc(O)cc(O)c4-c4cc3ccc4O)[C@H](O)c3ccc(c(Cl)c3)Oc3cc2cc(c3O[C@@H]2O[C@H](CO)[C@@H](O)[C@H](O)[C@H]2O[C@H]2C[C@](C)(N)[C@H](O)[C@H](C)O2)Oc2ccc(cc2Cl)[C@H]1O | Staphylococcus aureus | microbial growth, broth dilution | MRSA | 24 h, drug-resistant strain | MIC | 0.67 µM |
| O=c1ccc2nc3ccc(O)cc3oc-2c1 | Escherichia coli | microbial growth |  | 24 h | MIC | > 32 µg/mL |
| COc1c(N2C[C@@H]3CCCN[C@@H]3C2)c(F)cc2c(=O)c(C(=O)O)cn(C3CC3)c12 | Escherichia coli | microbial growth | ATCC25922 |  | MIC | 0.03 µM |
| Oc1c(Br)cc(Br)cc1-c1[nH]c(Br)c(Br)c1Br | Staphylococcus aureus | microbial growth | ATCC29213 MSSA |  | MIC | 0.58 µM |
| COc1c(N2CC3CCCNC3C2)c(F)cc2c(=O)c(C(=O)OCc3cnc([N+](=O)[O-])s3)cn(C3CC3)c12 (centres unmarked) | Escherichia coli | microbial growth | ATCC25922 |  | MIC | 0.09 µM |
| N.N.[Cl][Pt][Cl] | HK-2 | cell growth or viability, MTT |  | 72 h | IC50 | 7.59 µM |
